Measured values from ChEMBL document CHEMBL4316597, “Design, Synthesis, and Biological Evaluation of Itaconic Acid Derivatives as Potential Anti-Influenza Agents” (J Med Chem, 2019).
Calls of active or inactive are those of the source. The calls are words filed in the database; no cut-off is given here.

Tests used:
Influenza A virus [1] = experiment: Antiviral activity against Influenza A virus (A/WSN/33) infected in MDCK cells assessed as reduction in NS2 protein distribution to cytoplasm at 10 nM measured after 9 hrs post infection by IF-staining based microscopy; assay type: functional, organism-based; conditions: A/WSN/1933(H1N1)
Method in brief: (§1)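 MDCK cells grown on coverslips (2 × 10^5/well, 16 h), infected at MOI 0.1 for 1 h, washed, then kept in E0 with test compound (1 or 10 μM) or LMB 10 nM; DMSO 0.05% as mock. Fixed at 9 h pi in 4% paraformaldehyde and immunostained for M1, NP, NS2 or PA (1:50), with Hoechst nuclear stain. Viewed by confocal microscopy at 63×. NP nuclear/cytoplasmic intensity ratio quantified; three independent experiments.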

[2] = Cytotoxicity against MDCK cells assessed as cell death after 72 hrs by MTT assay; assay type: cell-based, Canis lupus familiaris; conditions: dog
Method in brief: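 MDCK or RD cells at 2 × 10^4/well in E10, overnight at 37 °C/5% CO2, DPBS wash, then exposed to graded compound concentrations for 72 h. MTT added for 3 h, formazan dissolved in DMSO, absorbance read at 570 nm. CC50 (50% cell death) by Reed–Muench.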

Influenza A virus [3] = experiment: Inhibition of viral protein sub-cellular distribution in Influenza A virus (A/WSN/33) infected in MDCK cells assessed as reduction in M1 protein distribution to cytoplasm at 10 nM measured after 9 hrs post infection by IF-staining based microscopy; assay type: functional, organism-based; conditions: A/WSN/1933(H1N1); method in brief: as §1
Influenza A virus [4] = experiment: Antiviral activity against Influenza A virus (A/WSN/33) infected in MDCK cells assessed as reduction in PA protein distribution to cytoplasm at 10 nM measured after 9 hrs post infection by IF-staining based microscopy; assay type: functional, organism-based; conditions: A/WSN/1933(H1N1); method in brief: as §1
Influenza A virus [5] = experiment: Inhibition of viral protein sub-cellular distribution in Influenza A virus (A/WSN/33) infected in MDCK cells assessed as reduction in PA protein distribution to cytoplasm at 10 nM measured after 9 hrs post infection by IF-staining based microscopy; assay type: functional, organism-based; conditions: A/WSN/1933(H1N1); method in brief: as §1
Influenza A virus [6] = experiment: Antiviral activity against Influenza A virus (A/WSN/33) infected in MDCK cells assessed as reduction in NP protein distribution to cytoplasm at 10 nM measured after 9 hrs post infection by IF-staining based microscopy; assay type: functional, organism-based; conditions: A/WSN/1933(H1N1); method in brief: as §1
Influenza A virus [7] = experiment: Antiviral activity against Influenza A virus (A/WSN/33) infected in MDCK cells assessed as reduction in M1 protein distribution to cytoplasm at 10 nM measured after 9 hrs post infection by IF-staining based microscopy; assay type: functional, organism-based; conditions: A/WSN/1933(H1N1); method in brief: as §1
MDCK = experiment: Inhibition of CRM1 in MDCK cells infected with Influenza A virus (A/WSN/33) assessed as reduction in CRM1-mediated viral protein nuclear export by measuring reduction in NP protein distribution to cytoplasm at 10 nM measured after 9 hrs post infection by IF-staining based microscopy; assay type: cell-based; conditions: Canis lupus familiaris; method in brief: as §1
Influenza A virus [8] = experiment: Inhibition of viral protein sub-cellular distribution in Influenza A virus (A/WSN/33) infected in MDCK cells assessed as reduction in NS2 protein distribution to cytoplasm at 10 nM measured after 9 hrs post infection by IF-staining based microscopy; assay type: functional, organism-based; conditions: A/WSN/1933(H1N1); method in brief: as §1
[9] = Selectivity ratio of CC50 for MDCK cells to EC50 for Influenza A virus (A/WSN/33); assay type: toxicity; conditions: dog, read-out: Ratio CC50/EC50
Method in brief: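 SI is calculated as CC50 (MDCK, 72 h MTT) divided by EC50 (72 h crystal-violet CPE assay in MDCK).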

Influenza A virus [10] = experiment: Antiviral activity against Influenza A virus (A/WSN/33) infected in MDCK cells assessed as reduction in virus-induced cytopathic effect after 72 hrs by crystal violet-staining based assay; assay type: functional, organism-based; conditions: A/WSN/1933(H1N1)
Method in brief: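 Cells seeded at 2 × 10^4/well in E10 (DMEM, 10% FBS), 16–24 h at 37 °C/5% CO2, washed with DPBS, then infected at nine-fold TCID50 with or without serial compound concentrations. Influenza is run in MDCK and enterovirus/rhinovirus in RD. Incubated 72 h, fixed in 4% paraformaldehyde, stained with 0.1% crystal violet, and read for cell density. EC50 = 50% CPE inhibition by Reed–Muench; mean ± S.D. of at least three runs.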

SMILES: CCC(=C/[C@H](C)C/C=C/C(C)=C/[C@@H](C)C(=O)[C@@H](C)[C@H](O)[C@@H](C)C/C(C)=C/C(=O)O)/C=C/[C@@H]1OC(=O)C=C[C@@H]1C [LEPTOMYCIN B]
- Activity (Influenza A virus [1]): inactive
- CC50 at 72 h [2]: > 0.88 µM
- inhibition (Influenza A virus [3]): inactive
- Activity (Influenza A virus [4]): inactive
- inhibition (Influenza A virus [5]): inactive
- Activity (Influenza A virus [6]): Active
- Activity (Influenza A virus [7]): inactive
- inhibition (MDCK): Active
- inhibition (Influenza A virus [8]): inactive
- selectivity ratio [9]: > 4
- EC50 (Influenza A virus [10]): 0.18 µM

SMILES: C=C(CC(=O)NCc1cc(F)ccc1F)C(=O)NCc1cc(F)ccc1F
- CC50 at 72 h [2]: > 110 µM
- EC50 (Influenza A virus [10]): > 50 µM

SMILES: C=C(CC(=O)Nc1ccc(F)cc1C(F)(F)F)C(=O)Nc1ccc(F)cc1C(F)(F)F
- CC50 at 72 h [2]: > 110 µM
- EC50 (Influenza A virus [10]): > 50 µM

SMILES: C=C(CC(=O)Nc1ccc(OC)cc1F)C(=O)Nc1ccc(OC)cc1F
- CC50 at 72 h [2]: > 110 µM
- selectivity ratio [9]: > 3
- EC50 (Influenza A virus [10]): 31 µM

SMILES: C=C(CC(=O)Nc1cc(F)ccc1F)C(=O)O
- CC50 at 72 h [2]: > 110 µM
- EC50 (Influenza A virus [10]): > 50 µM

SMILES: C=C(CC(=O)Nc1cc(Cl)ccc1F)C(=O)O
- CC50 at 72 h [2]: > 110 µM
- EC50 (Influenza A virus [10]): > 50 µM

SMILES: C=C(CC(=O)Nc1ccccc1C(F)(F)F)C(=O)O
- CC50 at 72 h [2]: > 110 µM
- EC50 (Influenza A virus [10]): > 50 µM

SMILES: C=C(CC(=O)Nc1ccccc1C(F)(F)F)C(=O)Nc1ccccc1C(F)(F)F
- CC50 at 72 h [2]: > 110 µM
- EC50 (Influenza A virus [10]): > 50 µM

SMILES: C=C(CC(=O)Nc1cc(Cl)ccc1F)C(=O)Nc1cc(Cl)ccc1F
- CC50 at 72 h [2]: 19.9 µM
- selectivity ratio [9]: 111
- EC50 (Influenza A virus [10]): 0.18 µM

SMILES: C=C(CC(=O)Nc1cc(C(F)(F)F)ccc1F)C(=O)Nc1cc(C(F)(F)F)ccc1F
- CC50 at 72 h [2]: 15 µM
- selectivity ratio [9]: 136
- EC50 (Influenza A virus [10]): 0.11 µM

SMILES: C=C(CC(=O)Nc1ccc(Cl)cc1F)C(=O)O
- CC50 at 72 h [2]: > 110 µM
- EC50 (Influenza A virus [10]): > 50 µM

SMILES: O=C(/C=C\n1cnc(-c2cc(C(F)(F)F)cc(C(F)(F)F)c2)n1)NNc1ccccn1 [VERDINEXOR]
- CC50 at 72 h [2]: 31.8 µM
- selectivity ratio [9]: 9.69
- EC50 (Influenza A virus [10]): 3.28 µM

SMILES: C=C(CC(=O)Nc1ccc(Br)cc1Br)C(=O)Nc1ccc(Br)cc1Br
- CC50 at 72 h [2]: > 110 µM
- selectivity ratio [9]: > 2
- EC50 (Influenza A virus [10]): 41.6 µM
